{
  "source": "ChEMBL document CHEMBL4334464",
  "about": "“From Phenylthiazoles to Phenylpyrazoles: Broadening the Antibacterial Spectrum toward Carbapenem-Resistant Bacteria” (J Med Chem, 2019)",
  "key": {"[1]": {"system": "Staphylococcus aureus", "assay": "Antibacterial activity against methicillin-resistant Staphylococcus aureus NRS123-USA400 infected in mouse J774 cells assessed as reduction in intracellular bacterial cells at 2 times MIC incubated for 24 hrs followed by re-plating on TSA plate and measured after 18 to 22 hrs relative to control", "assay_type": "functional", "design": "scale not given: the % may be the effect or the level left", "summary_of_the_method": "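J774 murine macrophages were infected with MRSA USA400 and then treated at 2×MIC for 24 h, in triplicate. The read-out was percent reduction in intracellular colony-forming units versus untreated infected cells.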"}, "[2]": {"system": "Staphylococcus aureus", "assay": "Antibacterial activity against methicillin-resistant Staphylococcus aureus NRS123-USA400 clinical isolates over 14 serial passages by broth microdilution assay", "assay_type": "functional, organism-based", "summary_of_the_method": "(§1)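 MRSA USA400 was serially passaged over a 14-day period in the presence of each compound or control antibiotic. MIC was determined by broth microdilution after each passage. A four-fold rise in MIC was taken as a sign of resistance.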"}, "[3]": {"assay": "Stability in human liver microsomes assessed as compound remaining measured immediately in presence of NADPH by LC/MS/MS analysis", "assay_type": "ADME, Microsome", "details": "read-out: Stability", "summary_of_the_method": "(§2)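 Two independent runs (1st and 2nd) were done at each time point, and the mean percent remaining is reported. Incubations were run both with and without NADPH. Half-life and intrinsic clearance (Clint) were derived from the time-course data.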"}, "[4]": {"assay": "Stability in human liver microsomes assessed as compound remaining incubated for 15 mins in presence of NADPH by LC/MS/MS analysis", "assay_type": "ADME, Microsome", "details": "read-out: Stability", "summary_of_the_method": "as §2"}, "[5]": {"assay": "Stability in human liver microsomes assessed as compound remaining incubated for 30 mins in presence of NADPH by LC/MS/MS analysis", "assay_type": "ADME, Microsome", "details": "read-out: Stability", "summary_of_the_method": "as §2"}, "[6]": {"assay": "Stability in human liver microsomes assessed as compound remaining incubated for 60 mins in presence of NADPH by LC/MS/MS analysis", "assay_type": "ADME, Microsome", "details": "read-out: Stability", "summary_of_the_method": "as §2"}, "[7]": {"assay": "Stability in human liver microsomes assessed as compound remaining measured immediately in absence of NADPH by LC/MS/MS analysis", "assay_type": "ADME, Microsome", "details": "read-out: Stability", "summary_of_the_method": "as §2"}, "[8]": {"assay": "Stability in human liver microsomes assessed as compound remaining incubated for 15 mins in absence of NADPH by LC/MS/MS analysis", "assay_type": "ADME, Microsome", "details": "read-out: Stability"}, "[9]": {"assay": "Stability in human liver microsomes assessed as compound remaining incubated for 30 mins in absence of NADPH by LC/MS/MS analysis", "assay_type": "ADME, Microsome", "details": "read-out: Stability", "summary_of_the_method": "as §2"}, "[10]": {"assay": "Stability in human liver microsomes assessed as compound remaining incubated for 45 mins in absence of NADPH by LC/MS/MS analysis", "assay_type": "ADME, Microsome", "details": "read-out: Stability", "summary_of_the_method": "as §2"}, "[11]": {"assay": "Half life in human liver microsomes in presence of NADPH by LC/MS/MS analysis", "assay_type": "ADME, Microsome"}, "[12]": {"assay": "Half life in human liver microsomes in absence of NADPH by LC/MS/MS analysis", "assay_type": "ADME, Microsome"}, "[13]": {"assay": "Intrinsic clearance in human liver microsomes in presence of NADPH by LC/MS/MS analysis", "assay_type": "ADME, Microsome", "details": "read-out: CLH"}, "[14]": {"assay": "Intrinsic clearance in human liver microsomes in absence of NADPH by LC/MS/MS analysis", "assay_type": "ADME, Microsome", "details": "read-out: CLH"}, "[15]": {"assay": "Apparent permeability across basolateral to apical side in human Caco2 cells after 2 hrs by LC/MS/MS analysis", "assay_type": "ADME, cell-based", "details": "Caco-2"}, "[16]": {"assay": "Efflux ratio of apparent permeability across basolateral to apical side over apical to basolateral side in human Caco2 cells after 2 hrs by LC/MS/MS analysis", "assay_type": "ADME, cell-based", "details": "Caco-2"}, "[17]": {"assay": "Half life in Sprague-Dawley rat at 5 mg/kg, iv administered as bolus dose measured over 12 hrs by LC-MS/MS analysis", "assay_type": "ADME, organism-based", "details": "in vivo"}, "[18]": {"assay": "Clearance in Sprague-Dawley rat at 5 mg/kg, iv administered as bolus dose measured over 12 hrs by LC-MS/MS analysis", "assay_type": "ADME, organism-based", "details": "in vivo"}, "[19]": {"system": "Staphylococcus aureus", "assay": "Potency index, ratio of compound effect to vancomycin effect for antibiofilm activity against methicillin-resistant Staphylococcus aureus NRS384-USA300 clinical isolates at 0.5 times MIC", "assay_type": "functional"}, "[20]": {"system": "Staphylococcus aureus", "assay": "Antibacterial activity against methicillin-resistant Staphylococcus aureus NRS123-USA400 clinical isolates assessed as ratio of MIC after and before 10 serial passages by broth microdilution assay", "assay_type": "functional", "summary_of_the_method": "as §1"}, "[21]": {"system": "Staphylococcus aureus", "assay": "Antibacterial activity against methicillin-resistant Staphylococcus aureus NRS123-USA400 clinical isolates assessed as ratio of MIC after and before 8 serial passages by broth microdilution assay", "assay_type": "functional", "summary_of_the_method": "as §1"}, "[22]": {"system": "Staphylococcus aureus", "assay": "Antibacterial activity against methicillin-resistant Staphylococcus aureus NRS123-USA400 clinical isolates assessed as ratio of MIC after and before 14 serial passages by broth microdilution assay", "assay_type": "functional", "summary_of_the_method": "as §1"}},
  "note": "The source made the active and inactive calls. No cut-off for these calls is given here.",
  "data": [
    {"smiles": "C/C(=N\\NC(=N)N)c1cnn(-c2ccc(C#CC3CCCC3)cc2)c1C", "values": [
      {"measurement": "Activity", "setting": "[1]", "result": 90, "unit": "%"},
      {"measurement": "Activity", "setting": "[2]", "result": "Active"},
      {"measurement": "remaining at 0 min", "setting": "[3]", "result": 100, "unit": "%"},
      {"measurement": "remaining at 0.25 h", "setting": "[4]", "result": 93, "unit": "%"},
      {"measurement": "remaining at 0.5 h", "setting": "[5]", "result": 92, "unit": "%"},
      {"measurement": "remaining at 1 h", "setting": "[6]", "result": 82, "unit": "%"},
      {"measurement": "remaining at 0 min", "setting": "[7]", "result": 100, "unit": "%"},
      {"measurement": "remaining at 0.25 h", "setting": "[8]", "result": 99, "unit": "%"},
      {"measurement": "remaining at 0.5 h", "setting": "[9]", "result": 99, "unit": "%"},
      {"measurement": "remaining at 0.75 h", "setting": "[10]", "result": 99, "unit": "%"},
      {"measurement": "half-life", "setting": "[11]", "result": 3.23, "unit": "h"},
      {"measurement": "half-life", "setting": "[12]", "result": 8.42, "unit": "h"},
      {"measurement": "microsomal CLint", "setting": "[13]", "result": 35.8, "unit": "µL/min/mg"},
      {"measurement": "microsomal CLint", "setting": "[14]", "result": "< 116", "unit": "µL/min/mg"},
      {"measurement": "Papp B→A at 2 h", "setting": "[15]", "result": 0.01, "unit": "×10⁻⁶ cm/s"},
      {"measurement": "efflux ratio at 2 h", "setting": "[16]", "result": 1},
      {"measurement": "half-life", "setting": "[17]", "result": 10.5, "unit": "h"},
      {"measurement": "clearance", "setting": "[18]", "result": 16.7, "unit": "mL/min"},
      {"measurement": "Ratio", "setting": "[19]", "result": 2}
    ]},
    {"smiles": "C/C(=N\\NC(=N)N)c1cnn(-c2ccc(C#Cc3ccccc3)cc2)c1C", "values": [
      {"measurement": "Ratio", "setting": "[20]", "result": 1}
    ]},
    {"smiles": "C/C(=N\\NC1=NCCN1)c1cnn(-c2ccc(C#CC3CCCC3)cc2)c1C", "values": [
      {"measurement": "Activity", "setting": "[1]", "result": 98.4, "unit": "%"},
      {"measurement": "Ratio", "setting": "[21]", "result": 1},
      {"measurement": "Ratio", "setting": "[22]", "result": 2},
      {"measurement": "remaining at 0 min", "setting": "[3]", "result": 100, "unit": "%"},
      {"measurement": "remaining at 0.25 h", "setting": "[4]", "result": 99, "unit": "%"},
      {"measurement": "remaining at 0.5 h", "setting": "[5]", "result": 92, "unit": "%"},
      {"measurement": "remaining at 1 h", "setting": "[6]", "result": 79, "unit": "%"},
      {"measurement": "remaining at 0 min", "setting": "[7]", "result": 100, "unit": "%"},
      {"measurement": "remaining at 0.25 h", "setting": "[8]", "result": 98, "unit": "%"},
      {"measurement": "remaining at 0.5 h", "setting": "[9]", "result": 97, "unit": "%"},
      {"measurement": "remaining at 0.75 h", "setting": "[10]", "result": 97, "unit": "%"},
      {"measurement": "half-life", "setting": "[11]", "result": 2.55, "unit": "h"},
      {"measurement": "half-life", "setting": "[12]", "result": 20.3, "unit": "h"},
      {"measurement": "microsomal CLint", "setting": "[13]", "result": 42.3, "unit": "µL/min/mg"},
      {"measurement": "microsomal CLint", "setting": "[14]", "result": "< 116", "unit": "µL/min/mg"},
      {"measurement": "Papp B→A at 2 h", "setting": "[15]", "result": 0.15, "unit": "×10⁻⁶ cm/s"},
      {"measurement": "efflux ratio at 2 h", "setting": "[16]", "result": 1.5}
    ]}
  ]
}
